Results published in ChEMBL document CHEMBL3407444, “Novel 2,4-disubstituted pyrimidines as potent, selective, and cell-permeable inhibitors of neuronal nitric oxide synthase” (J Med Chem, 2015).

What was measured:
Nitric oxide synthase 3 = molecular target: T1, Nitric oxide synthase 3 (Bos taurus, UniProt P29473); test: Binding affinity to recombinant bovine endothelial NOS overexpressed in Escherichia coli assessed as production of nitric oxide from L-arginine measured for 5 mins by oxyhemoglobin NO capture assay
T1 sequence (P29473 whole entry): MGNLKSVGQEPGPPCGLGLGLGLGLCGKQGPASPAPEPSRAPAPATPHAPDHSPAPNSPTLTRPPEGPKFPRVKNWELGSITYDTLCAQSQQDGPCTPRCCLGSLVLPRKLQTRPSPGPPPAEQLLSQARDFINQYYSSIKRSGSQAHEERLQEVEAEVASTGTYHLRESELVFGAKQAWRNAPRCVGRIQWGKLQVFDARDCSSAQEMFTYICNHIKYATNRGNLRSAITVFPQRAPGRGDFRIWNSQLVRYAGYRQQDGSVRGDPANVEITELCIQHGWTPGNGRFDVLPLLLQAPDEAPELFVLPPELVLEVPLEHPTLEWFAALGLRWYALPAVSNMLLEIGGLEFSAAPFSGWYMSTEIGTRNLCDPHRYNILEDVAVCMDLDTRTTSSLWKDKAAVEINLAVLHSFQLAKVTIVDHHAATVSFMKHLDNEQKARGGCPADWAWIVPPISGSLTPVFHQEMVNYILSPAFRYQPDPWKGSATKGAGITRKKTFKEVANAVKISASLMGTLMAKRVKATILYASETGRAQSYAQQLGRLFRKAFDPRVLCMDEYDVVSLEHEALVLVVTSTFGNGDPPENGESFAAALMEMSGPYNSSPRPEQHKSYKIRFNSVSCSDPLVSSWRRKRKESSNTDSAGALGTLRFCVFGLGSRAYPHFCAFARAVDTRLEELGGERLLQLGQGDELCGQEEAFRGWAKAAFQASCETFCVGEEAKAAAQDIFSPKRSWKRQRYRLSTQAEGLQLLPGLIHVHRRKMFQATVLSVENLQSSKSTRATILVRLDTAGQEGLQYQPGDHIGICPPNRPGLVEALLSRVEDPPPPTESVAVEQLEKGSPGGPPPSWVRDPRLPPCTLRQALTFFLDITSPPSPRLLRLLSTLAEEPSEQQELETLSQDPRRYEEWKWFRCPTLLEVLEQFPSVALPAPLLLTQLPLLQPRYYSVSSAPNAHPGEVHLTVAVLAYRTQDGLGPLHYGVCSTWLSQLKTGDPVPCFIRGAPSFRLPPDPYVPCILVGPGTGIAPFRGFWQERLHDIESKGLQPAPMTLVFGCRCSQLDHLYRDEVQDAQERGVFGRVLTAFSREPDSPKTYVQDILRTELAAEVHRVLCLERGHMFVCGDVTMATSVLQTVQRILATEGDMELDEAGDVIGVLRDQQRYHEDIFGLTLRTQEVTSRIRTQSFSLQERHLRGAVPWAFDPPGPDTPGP
How it was run: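 Purified recombinant bovine eNOS (E. coli-expressed) at 37 °C in 100 mM HEPES, 10% glycerol, pH 7.4, with 10 μM L-arginine and tetrahydrobiopterin, 100 μM NADPH, 0.83 mM CaCl2, ~320 units/mL calmodulin, and 3 μM human oxyhemoglobin. Methemoglobin formation read at 401 nm every 22 s for 5 min. Nine inhibitor concentrations (500 μM–50 nM), at least duplicate.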

Nitric oxide synthase 1 [1] = molecular target: Nitric oxide synthase 1 (Rattus norvegicus, UniProt P29476); test: Binding affinity to recombinant rat neuronal NOS overexpressed in Escherichia coli assessed as production of nitric oxide from L-arginine measured for 5 mins by oxyhemoglobin NO capture assay
[2] = molecular target: T2, Nitric oxide synthase, inducible (Mus musculus, UniProt P29477); test: Binding affinity to recombinant mouse macrophage inducible NOS overexpressed in Escherichia coli assessed as production of nitric oxide from L-arginine measured for 5 mins by oxyhemoglobin NO capture assay
T2 sequence (P29477 whole entry): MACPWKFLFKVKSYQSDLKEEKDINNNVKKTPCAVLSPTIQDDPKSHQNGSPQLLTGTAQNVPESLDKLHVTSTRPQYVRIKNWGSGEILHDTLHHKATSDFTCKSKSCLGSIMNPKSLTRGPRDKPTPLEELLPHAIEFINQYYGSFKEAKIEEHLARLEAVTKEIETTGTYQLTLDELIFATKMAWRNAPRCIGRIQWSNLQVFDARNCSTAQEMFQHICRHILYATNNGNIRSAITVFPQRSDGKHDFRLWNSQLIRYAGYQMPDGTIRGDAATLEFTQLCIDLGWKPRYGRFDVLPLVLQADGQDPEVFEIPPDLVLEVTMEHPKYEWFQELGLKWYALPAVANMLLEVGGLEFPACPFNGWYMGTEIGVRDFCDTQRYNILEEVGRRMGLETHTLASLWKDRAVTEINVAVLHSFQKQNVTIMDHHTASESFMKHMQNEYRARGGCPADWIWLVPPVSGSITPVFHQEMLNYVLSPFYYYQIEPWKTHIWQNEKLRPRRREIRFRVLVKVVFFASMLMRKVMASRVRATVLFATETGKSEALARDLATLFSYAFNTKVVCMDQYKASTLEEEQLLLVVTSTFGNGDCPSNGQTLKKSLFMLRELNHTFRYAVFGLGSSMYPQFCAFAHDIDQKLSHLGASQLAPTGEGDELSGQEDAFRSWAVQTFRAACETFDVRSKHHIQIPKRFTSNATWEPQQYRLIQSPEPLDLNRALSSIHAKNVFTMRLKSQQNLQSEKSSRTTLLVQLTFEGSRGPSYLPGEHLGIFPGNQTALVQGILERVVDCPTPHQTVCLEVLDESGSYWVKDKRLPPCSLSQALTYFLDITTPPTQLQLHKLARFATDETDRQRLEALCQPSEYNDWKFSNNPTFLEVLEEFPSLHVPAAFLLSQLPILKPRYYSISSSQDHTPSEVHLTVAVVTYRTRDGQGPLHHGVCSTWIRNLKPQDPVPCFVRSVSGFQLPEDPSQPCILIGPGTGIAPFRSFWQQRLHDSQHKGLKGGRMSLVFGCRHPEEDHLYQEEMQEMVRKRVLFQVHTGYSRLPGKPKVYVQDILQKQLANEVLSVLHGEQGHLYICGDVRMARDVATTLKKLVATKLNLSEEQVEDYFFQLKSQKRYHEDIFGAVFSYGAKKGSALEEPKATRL

Nitric oxide synthase 1 [3] = molecular target: Nitric oxide synthase 1 (Homo sapiens, UniProt P29475); test: Binding affinity to recombinant human neuronal NOS overexpressed in Escherichia coli assessed as production of nitric oxide from L-arginine measured for 5 mins by oxyhemoglobin NO capture assay
[4] = Selectivity ratio of Ki for recombinant mouse macrophage inducible NOS to Ki for recombinant rat neuronal NOS
[5] = Selectivity ratio of Ki for recombinant bovine endothelial NOS to Ki for recombinant rat neuronal NOS
[6] = Inhibition of calmodulin-dependent bovine neuronal NOS using [3H]-arginine as substrate assessed as citrulline formation after 30 mins; parameters: species or system Bos taurus
Homo sapiens = species on record: Homo sapiens; test: Binding affinity to human sigma-2 receptor at 10 uM after 90 mins by radioligand displacement assay relative to control
[7] = molecular target: T3, Alpha-2C adrenergic receptor (Homo sapiens) (UniProt P18825); test: Binding affinity to human adrenergic alpha-2C receptor at 10 uM after 90 mins by radioligand displacement assay relative to control
T3 sequence (whole entry): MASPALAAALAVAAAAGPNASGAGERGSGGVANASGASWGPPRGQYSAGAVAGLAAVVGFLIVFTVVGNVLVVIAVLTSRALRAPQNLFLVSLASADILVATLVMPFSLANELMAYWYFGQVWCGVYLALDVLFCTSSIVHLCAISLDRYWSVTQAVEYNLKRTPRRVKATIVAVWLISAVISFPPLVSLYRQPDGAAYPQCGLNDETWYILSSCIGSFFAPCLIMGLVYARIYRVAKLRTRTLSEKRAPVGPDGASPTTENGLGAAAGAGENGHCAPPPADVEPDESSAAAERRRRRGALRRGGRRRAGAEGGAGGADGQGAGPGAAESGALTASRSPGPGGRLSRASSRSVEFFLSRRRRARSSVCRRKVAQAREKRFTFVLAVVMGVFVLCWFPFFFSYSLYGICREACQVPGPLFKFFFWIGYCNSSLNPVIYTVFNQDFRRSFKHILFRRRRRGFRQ

[8] = molecular target: T4, 5-hydroxytryptamine receptor 1A (Homo sapiens) (UniProt P08908); details: 10 uM
T4 sequence (whole entry): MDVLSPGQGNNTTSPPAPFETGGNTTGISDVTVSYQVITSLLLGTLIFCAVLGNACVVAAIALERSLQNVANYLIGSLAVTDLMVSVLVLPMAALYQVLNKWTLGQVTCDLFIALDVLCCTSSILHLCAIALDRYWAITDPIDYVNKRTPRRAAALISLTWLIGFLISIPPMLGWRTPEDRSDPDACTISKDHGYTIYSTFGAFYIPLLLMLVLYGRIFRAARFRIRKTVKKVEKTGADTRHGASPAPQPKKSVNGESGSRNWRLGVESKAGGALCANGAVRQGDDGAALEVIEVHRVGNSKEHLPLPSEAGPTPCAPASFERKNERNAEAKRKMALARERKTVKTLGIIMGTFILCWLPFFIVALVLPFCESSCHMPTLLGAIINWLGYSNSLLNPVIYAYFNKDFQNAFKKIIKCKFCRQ

[9] = molecular target: T5, Sigma non-opioid intracellular receptor 1 (Homo sapiens, UniProt Q99720); test: Binding affinity to human sigma-1 receptor at 10 uM after 90 mins by radioligand displacement assay relative to control
[10] = molecular target: T5, Sigma non-opioid intracellular receptor 1; test: Binding affinity to human sigma-1 receptor after 90 mins by radioligand displacement assay
CYP2D6 = CYP2D6 (Homo sapiens, UniProt P10635); test: Inhibition of human liver microsomal CYP2D6 using bufuralol as substrate at 10 uM preincubated for 5 mins followed by NADPH addition measured after 10 mins by LC-MS/MS analysis; assay type: ADME; details: liver microsomes, probe bufuralol
How it was run: (§1)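 Human liver microsomes in Kphos buffer, test compound at 10 μM (DMSO). Probe substrate added and preincubated 5 min at 37 °C, then started with NADPH. Incubation times: CYP3A4 (midazolam) 5 min, CYP2D6 (bufuralol) 10 min, CYP2C19 (S-mephenytoin) 20 min. Stopped with cold acetonitrile containing internal standard. Metabolites measured by LC-MS/MS; % inhibition from peak-area ratios relative to DMSO control.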

[11] = molecular target: 5-hydroxytryptamine receptor 2A (Homo sapiens) (UniProt P28223); test: Binding affinity to human 5-HT2A receptor at 10 uM after 90 mins by radioligand displacement assay relative to control
CYP2C19 = CYP2C19 (Homo sapiens, UniProt P33261); test: Inhibition of human liver microsomal CYP2C19 using S-mephenytoin as substrate at 10 uM preincubated for 5 mins followed by NADPH addition measured after 20 mins by LC-MS/MS analysis; assay type: ADME; details: liver microsomes, probe S-mephenytoin; how it was run: as §1
[12] = Permeability across apical to basolateral side in human Caco2 cells assessed as drug recovery at 10 uM after 2 hrs by LC/MS/MS analysis; assay type: ADME, cell-based; details: caco-2, 2 h
How it was run: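 Caco-2 monolayers grown 3 weeks, integrity checked by Lucifer yellow transport. Compound 10 μM for 2 h added apically; apical buffer HBSS/10 mM HEPES with glucose, pH 6.5, basolateral transport buffer pH 7.4. Receiver side sampled and quantified by LC/MS/MS; recovery reported.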

[13] = molecular target: D(3) dopamine receptor (Homo sapiens) (UniProt P35462); details: 10 uM
[14] = molecular target: T6, Alpha-2C adrenergic receptor (Homo sapiens, UniProt P18825); test: Binding affinity to human adrenergic alpha-2C receptor after 90 mins by radioligand displacement assay
T6 sequence (P18825 whole entry): T3 sequence (whole entry)

CYP3A4 = CYP3A4 (Homo sapiens, UniProt P08684); test: Inhibition of human liver microsomal CYP3A4 using midazolam as substrate at 10 uM preincubated for 5 mins followed by NADPH addition measured after 5 mins by LC-MS/MS analysis; assay type: ADME; details: liver microsomes, probe midazolam; how it was run: as §1
[15] = Selectivity ratio of Ki for recombinant human neuronal NOS to Ki for recombinant rat neuronal NOS

Chain of Nitric oxide synthase 1 (Homo sapiens, UniProt P29475) (P29475 whole entry): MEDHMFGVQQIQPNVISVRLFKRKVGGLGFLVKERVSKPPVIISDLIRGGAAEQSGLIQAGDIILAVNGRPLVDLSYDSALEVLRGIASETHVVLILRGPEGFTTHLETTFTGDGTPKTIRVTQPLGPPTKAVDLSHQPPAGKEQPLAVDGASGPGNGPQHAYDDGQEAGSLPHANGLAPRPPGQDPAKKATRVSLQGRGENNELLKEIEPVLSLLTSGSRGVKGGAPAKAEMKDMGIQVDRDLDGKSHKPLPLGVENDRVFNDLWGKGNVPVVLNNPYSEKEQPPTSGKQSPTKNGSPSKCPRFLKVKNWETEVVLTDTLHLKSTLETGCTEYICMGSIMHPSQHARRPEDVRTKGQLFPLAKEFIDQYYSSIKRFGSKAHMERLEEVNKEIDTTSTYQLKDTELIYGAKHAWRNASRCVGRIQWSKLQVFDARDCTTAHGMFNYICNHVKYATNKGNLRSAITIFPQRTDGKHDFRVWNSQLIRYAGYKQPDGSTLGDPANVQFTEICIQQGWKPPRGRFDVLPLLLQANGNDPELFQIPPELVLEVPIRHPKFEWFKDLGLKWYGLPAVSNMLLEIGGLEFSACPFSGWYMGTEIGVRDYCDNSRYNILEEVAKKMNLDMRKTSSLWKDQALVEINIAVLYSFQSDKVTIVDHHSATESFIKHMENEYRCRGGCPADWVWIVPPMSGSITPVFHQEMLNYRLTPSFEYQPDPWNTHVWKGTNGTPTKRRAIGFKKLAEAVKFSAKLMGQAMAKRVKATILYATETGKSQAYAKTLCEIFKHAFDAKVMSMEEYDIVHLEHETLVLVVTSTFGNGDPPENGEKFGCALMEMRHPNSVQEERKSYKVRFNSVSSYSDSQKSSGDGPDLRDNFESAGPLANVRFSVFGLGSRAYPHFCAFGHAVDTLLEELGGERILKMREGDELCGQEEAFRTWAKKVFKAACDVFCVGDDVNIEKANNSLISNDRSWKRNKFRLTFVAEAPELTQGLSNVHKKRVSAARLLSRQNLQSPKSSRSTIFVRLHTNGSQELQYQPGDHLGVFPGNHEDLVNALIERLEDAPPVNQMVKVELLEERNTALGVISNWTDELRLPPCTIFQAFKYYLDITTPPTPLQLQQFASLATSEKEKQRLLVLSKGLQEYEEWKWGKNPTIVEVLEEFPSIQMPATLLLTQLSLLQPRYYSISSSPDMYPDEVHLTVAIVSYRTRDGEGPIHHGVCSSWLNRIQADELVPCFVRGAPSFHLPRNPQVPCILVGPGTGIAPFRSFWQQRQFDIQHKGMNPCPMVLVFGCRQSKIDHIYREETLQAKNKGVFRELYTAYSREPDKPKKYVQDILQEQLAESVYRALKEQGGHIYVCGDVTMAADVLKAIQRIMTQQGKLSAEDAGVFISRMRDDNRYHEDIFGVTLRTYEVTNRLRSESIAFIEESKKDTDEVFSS
Chain of Nitric oxide synthase 1 (Rattus norvegicus, UniProt P29476) (P29476 whole entry): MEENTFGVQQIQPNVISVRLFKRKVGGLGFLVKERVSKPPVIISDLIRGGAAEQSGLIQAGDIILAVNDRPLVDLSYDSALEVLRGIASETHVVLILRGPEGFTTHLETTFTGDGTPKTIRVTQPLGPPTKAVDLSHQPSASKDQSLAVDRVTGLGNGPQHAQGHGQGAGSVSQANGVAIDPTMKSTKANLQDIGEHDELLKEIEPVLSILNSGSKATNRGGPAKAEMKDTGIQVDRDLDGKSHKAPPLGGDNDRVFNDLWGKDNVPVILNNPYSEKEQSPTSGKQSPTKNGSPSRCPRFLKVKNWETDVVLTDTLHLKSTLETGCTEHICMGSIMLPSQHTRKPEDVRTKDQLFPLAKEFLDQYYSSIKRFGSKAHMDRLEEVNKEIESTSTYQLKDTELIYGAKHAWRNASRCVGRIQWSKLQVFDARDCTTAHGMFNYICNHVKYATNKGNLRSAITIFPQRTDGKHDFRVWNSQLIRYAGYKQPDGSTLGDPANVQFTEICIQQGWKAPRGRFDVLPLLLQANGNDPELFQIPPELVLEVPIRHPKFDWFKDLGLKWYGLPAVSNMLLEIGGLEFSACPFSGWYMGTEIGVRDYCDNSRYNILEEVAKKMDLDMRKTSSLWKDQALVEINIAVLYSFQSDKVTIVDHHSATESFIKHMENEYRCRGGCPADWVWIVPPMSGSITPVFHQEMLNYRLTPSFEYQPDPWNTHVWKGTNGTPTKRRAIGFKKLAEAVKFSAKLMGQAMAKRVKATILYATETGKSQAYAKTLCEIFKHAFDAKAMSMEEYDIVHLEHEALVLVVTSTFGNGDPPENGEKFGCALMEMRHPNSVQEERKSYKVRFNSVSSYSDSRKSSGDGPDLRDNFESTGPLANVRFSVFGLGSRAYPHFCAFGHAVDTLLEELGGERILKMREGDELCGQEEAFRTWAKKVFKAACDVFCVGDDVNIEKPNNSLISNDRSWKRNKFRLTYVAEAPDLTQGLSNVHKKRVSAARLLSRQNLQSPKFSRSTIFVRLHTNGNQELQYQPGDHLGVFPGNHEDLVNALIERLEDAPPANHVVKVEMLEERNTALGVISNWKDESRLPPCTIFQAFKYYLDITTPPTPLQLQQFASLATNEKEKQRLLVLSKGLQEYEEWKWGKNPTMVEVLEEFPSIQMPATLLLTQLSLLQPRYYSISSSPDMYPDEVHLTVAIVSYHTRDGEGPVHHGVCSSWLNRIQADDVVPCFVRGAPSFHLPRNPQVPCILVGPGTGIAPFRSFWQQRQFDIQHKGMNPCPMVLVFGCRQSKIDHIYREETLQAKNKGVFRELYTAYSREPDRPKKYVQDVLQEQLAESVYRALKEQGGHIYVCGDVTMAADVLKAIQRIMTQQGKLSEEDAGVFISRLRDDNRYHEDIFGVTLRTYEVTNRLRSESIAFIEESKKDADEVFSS
T5 sequence (Q99720 whole entry): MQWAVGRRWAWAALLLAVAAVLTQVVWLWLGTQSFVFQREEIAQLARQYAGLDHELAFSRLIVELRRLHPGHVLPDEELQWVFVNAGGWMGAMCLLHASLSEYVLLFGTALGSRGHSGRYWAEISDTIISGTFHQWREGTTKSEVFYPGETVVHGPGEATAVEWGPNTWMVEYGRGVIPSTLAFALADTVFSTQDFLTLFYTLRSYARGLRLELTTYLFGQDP
Chain of D(3) dopamine receptor (Homo sapiens) (P35462 whole entry): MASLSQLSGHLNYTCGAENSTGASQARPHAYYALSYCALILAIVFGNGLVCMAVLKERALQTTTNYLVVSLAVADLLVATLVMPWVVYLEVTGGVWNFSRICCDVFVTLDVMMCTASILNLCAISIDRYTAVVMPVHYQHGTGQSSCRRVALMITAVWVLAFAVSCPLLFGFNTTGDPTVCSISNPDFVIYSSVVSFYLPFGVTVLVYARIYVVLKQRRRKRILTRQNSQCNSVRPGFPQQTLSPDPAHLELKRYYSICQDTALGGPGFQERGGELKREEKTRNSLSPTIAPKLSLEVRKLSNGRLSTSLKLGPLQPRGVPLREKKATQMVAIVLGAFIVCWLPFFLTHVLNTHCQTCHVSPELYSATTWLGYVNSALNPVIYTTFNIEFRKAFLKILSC
Chain of 5-hydroxytryptamine receptor 2A (Homo sapiens) (P28223 whole entry): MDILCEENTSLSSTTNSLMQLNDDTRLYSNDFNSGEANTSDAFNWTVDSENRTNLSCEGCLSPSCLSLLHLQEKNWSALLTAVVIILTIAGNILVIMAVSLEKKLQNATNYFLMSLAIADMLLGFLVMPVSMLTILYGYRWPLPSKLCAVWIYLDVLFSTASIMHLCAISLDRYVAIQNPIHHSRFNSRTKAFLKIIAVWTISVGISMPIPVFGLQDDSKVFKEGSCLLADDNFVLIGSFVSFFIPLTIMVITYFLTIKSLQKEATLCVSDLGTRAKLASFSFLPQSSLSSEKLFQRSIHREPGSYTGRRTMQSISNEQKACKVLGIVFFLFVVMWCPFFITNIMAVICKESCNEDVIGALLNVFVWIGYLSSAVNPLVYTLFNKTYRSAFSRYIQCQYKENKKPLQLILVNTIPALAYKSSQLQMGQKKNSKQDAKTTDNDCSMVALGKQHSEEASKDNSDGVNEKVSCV
Chain of CYP2D6 (P10635 whole entry): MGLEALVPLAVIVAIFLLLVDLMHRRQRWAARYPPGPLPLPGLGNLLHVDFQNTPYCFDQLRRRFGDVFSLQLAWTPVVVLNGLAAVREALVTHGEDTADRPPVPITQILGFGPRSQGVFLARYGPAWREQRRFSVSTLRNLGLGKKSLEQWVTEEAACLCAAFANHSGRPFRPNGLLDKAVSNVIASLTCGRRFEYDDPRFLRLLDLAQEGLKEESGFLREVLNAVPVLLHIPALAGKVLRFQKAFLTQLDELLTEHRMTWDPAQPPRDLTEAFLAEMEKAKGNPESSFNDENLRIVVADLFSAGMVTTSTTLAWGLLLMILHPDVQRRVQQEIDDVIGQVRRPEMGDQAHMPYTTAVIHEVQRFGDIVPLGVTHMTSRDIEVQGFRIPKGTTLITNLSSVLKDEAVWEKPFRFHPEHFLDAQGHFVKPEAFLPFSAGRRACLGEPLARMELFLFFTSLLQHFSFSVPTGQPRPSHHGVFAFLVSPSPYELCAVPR
Chain of CYP2C19 (P33261 whole entry): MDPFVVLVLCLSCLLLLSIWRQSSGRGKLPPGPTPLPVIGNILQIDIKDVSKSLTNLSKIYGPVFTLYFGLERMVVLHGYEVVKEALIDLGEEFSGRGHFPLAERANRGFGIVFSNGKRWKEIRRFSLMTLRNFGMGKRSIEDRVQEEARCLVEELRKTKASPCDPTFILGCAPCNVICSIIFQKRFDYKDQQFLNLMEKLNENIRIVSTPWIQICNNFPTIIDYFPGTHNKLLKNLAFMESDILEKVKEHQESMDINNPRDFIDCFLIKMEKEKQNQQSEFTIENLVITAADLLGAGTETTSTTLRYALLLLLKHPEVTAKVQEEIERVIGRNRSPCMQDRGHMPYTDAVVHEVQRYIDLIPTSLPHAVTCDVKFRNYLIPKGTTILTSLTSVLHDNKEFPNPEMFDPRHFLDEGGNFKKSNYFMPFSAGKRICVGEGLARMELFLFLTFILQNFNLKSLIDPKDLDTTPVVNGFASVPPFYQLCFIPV

## Fc1cccc(C[C@H]2C[C@@H]2NCCc2ccnc(-n3ccnc3)n2)c1
Nitric oxide synthase 3
  Ki: 40000 nM
Nitric oxide synthase 1 [1]
  Ki: 150 nM
[2]
  Ki: 3000 nM
Nitric oxide synthase 1 [3]
  Ki: 873 nM

## Fc1cccc(CCCNCCc2ccnc(-n3cncn3)n2)c1
Nitric oxide synthase 1 [1]
  Ki: 27000 nM

## Fc1cccc(CCCNCc2ccnc(-n3ccnc3)n2)c1
[4]
  Ratio Ki: 4
[5]
  Ratio Ki: 33

## Cc1nccn1-c1nccc(CCNCCCc2cccc(F)c2)n1
Nitric oxide synthase 1 [1]
  Ki: 11500 nM

## Cc1cn(-c2nccc(CCNCCCc3cccc(F)c3)n2)cn1
Nitric oxide synthase 1 [1]
  Ki: 81000 nM

## c1ccc(-n2ccnc2)cc1
[6]
  IC50: 25000 nM

## Cl.Fc1cccc(CCCNCCc2ccnc(-n3ccnc3)n2)c1
Homo sapiens
  inhibition: 88%
[7]
  inhibition: 95%
[8]
  inhibition: 83%
[9]
  inhibition: 94%
[10]
  Ki: 200 nM
CYP2D6
  inhibition at 10 min, 10 µM: > 70%
[11]
  inhibition: 88%
CYP2C19
  inhibition at 20 min, 10 µM: > 70%
[12]
  Drug recovery: 73%
[13]
  inhibition: 87%
[14]
  Ki: 200 nM
CYP3A4
  inhibition at 5 min, 10 µM: > 70%

## c1c[nH]cn1 [IMIDAZOLE]
[6]
  IC50: 200000 nM

## Clc1cccc(CCCNCCc2ccnc(-n3ccnc3)n2)c1
[4]
  Ratio Ki: 28
[15]
  Ratio Ki: 3.9
[2]
  Ki: 910 nM
[5]
  Ratio Ki: 253

## Fc1cccc(CCNCCNc2ccnc(-n3ccnc3)n2)c1
[4]
  Ratio Ki: 17
[5]
  Ratio Ki: 109

## Fc1cccc(C2CC2CNCCc2ccnc(-n3ccnc3)n2)c1 (stereo not given)
[4]
  Ratio Ki: 34
[15]
  Ratio Ki: 6.4
[5]
  Ratio Ki: 71

## Cc1cncn1-c1nccc(CCNCCCc2cccc(F)c2)n1
Nitric oxide synthase 3
  Ki: 15400 nM
Nitric oxide synthase 1 [1]
  Ki: 60 nM
[2]
  Ki: 24000 nM
Nitric oxide synthase 1 [3]
  Ki: 303 nM

## Fc1cccc(C[C@@H]2C[C@H]2NCCc2ccnc(-n3ccnc3)n2)c1
Nitric oxide synthase 3
  Ki: 10300 nM
Nitric oxide synthase 1 [1]
  Ki: 18 nM
[2]
  Ki: 2140 nM
Nitric oxide synthase 1 [3]
  Ki: 137 nM
